# Reference: ChEMBL document CHEMBL4433210, “Synthesis and Evaluation of Bifunctional Aminothiazoles as Antiretrovirals Targeting the HIV-1 Nucleocapsid Protein” (ACS Med Chem Lett, 2019)
# The source made the active and inactive calls.
# Key:
# [1] = tested on: Human immunodeficiency virus 1; assay: Antiviral activity against wild type HIV1 NL4-3 infected in human TZM-bl cells assessed as reduction in viral replication after 48 hrs by bright Glo-luciferase reporter gene assay based BiCycle assay; type: functional, organism-based; settings: Human immunodeficiency virus 1, NL4-3, TZM-bl
# Outline: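 BiCycle format: MT-2 cells infected with wild-type NL4-3 in the presence of compound dilutions. Virus produced in this first round was then quantified by infecting TZM-bl cells. IC50 was derived from the dose-response data.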
# [2] = tested on: Human immunodeficiency virus 1; assay: Antiviral activity against wild-type HIV1 NL4-3 infected in human TZM-bl cells treated with compound assessed as reduction in viral replication after 48 hrs by bright Glo-luciferase reporter gene assay based monocycle assay; settings: Human immunodeficiency virus 1, NL4-3
# [3] = Inhibition of synthesized Nucleocapsid protein (11 to 55 residues) assessed as reduction in NC-induced cTAR DNA destabilization pre-treated with cTAR and Nucleocapsid (11-55) for 15 mins followed by compound addition at 10 uM by spectroflurometry relative to control
# Outline: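 NC chaperone inhibition assay: fluorescence monitoring of NC-induced destabilization of cTAR DNA labelled with Alexa488 at the 5′ end and Dabcyl quencher at the 3′ end. Compound is tested at 10 μM.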
# [4] = tested on: Human immunodeficiency virus 1; assay: Antiviral activity against wild-type HIV1 NL4-3 infected infected in human MT2 cells assessed as reduction in HIV1 extracellular genomic RNA level at 1 uM and measured after 30 hrs post infection by TaqMan probe based RT-PCR analysis; type: functional, organism-based
# Outline: (§1)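 MT-2 cells were infected with NL4-3 at MOI 0.1 and incubated with test or reference agents at 20, 5 or 1 μM. Real-time PCR measured integrated HIV-1 DNA and intracellular and extracellular genomic HIV-1 RNA at 30 h post-infection. Levels are expressed as a percentage of the no-drug control culture.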
# [5] = tested on: Human immunodeficiency virus 1; assay: Antiviral activity against wild-type HIV1 NL4-3 infected infected in human MT2 cells assessed as reduction in HIV1 intracellular genomic RNA level at 1 uM and measured after 30 hrs post infection by TaqMan probe based RT-PCR analysis; type: functional, organism-based; outline: as §1
# [6] = tested on: Human immunodeficiency virus 1; assay: Antiviral activity against wild-type HIV1 NL4-3 infected infected in human MT2 cells assessed as reduction in HIV1 integrated DNA at 1 uM and measured after 30 hrs post infection by Alu-LTR PCR protocol based method; type: functional, organism-based; outline: as §1
# [7] = tested on: Human immunodeficiency virus 1; assay: (§2) Antiviral activity against HIV1 12465 harboring protease M46I/I54V/Q58E/T74P/V82L/L90M mutant infected in human TZM-bl cells infected with supernatants from virus-infected human MT2 cells treated with compound for 72 hrs assessed as reduction in viral replication after 48 hrs by bright Glo-luciferase reporter gene assay; type: functional, organism-based; settings: Human immunodeficiency virus 1, 12465
# Outline: (§3)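 BiCycle assay: MT-2 cells infected with a drug-resistant HIV-1 strain in the presence of compound dilutions. Virus produced in this first round is then measured by infecting TZM-bl cells. The readout is IC50.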
# [8] = tested on: Human immunodeficiency virus 1; assay: as §2, with “7401” for “12465”, “nucleoside reverse transcriptase M41L/E44D/D67N/T69D/M184V/L210W/T215Y” for “protease M46I/I54V/Q58E/T74P/V82L/L90M”; type: functional, organism-based; settings: Human immunodeficiency virus 1, 7401; outline: as §3
# [9] = tested on: Human immunodeficiency virus 1; assay: Selectivity ratio of IC50 for HIV1 12465 harboring protease M46I/I54V/Q58E/T74P/V82L/L90M mutant infected in human MT2 cells to IC50 for HIV1 NL4-3 infected in human MT2 cells; type: functional
# Outline: (§4)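 Fold change is the IC50 against the resistant strain divided by the IC50 against the wild-type NL4–3 reference. Both IC50 values come from the BiCycle assay (MT-2 infection, then TZM-bl readout of progeny virus).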
# [10] = tested on: Human immunodeficiency virus 1; assay: as §2, with “12231” for “12465”, “non-nucleoside reverse transcriptase 103N/179F/181C” for “protease M46I/I54V/Q58E/T74P/V82L/L90M”; type: functional, organism-based; settings: Human immunodeficiency virus 1, 12231; outline: as §3
# [11] = tested on: Human immunodeficiency virus 1; assay: Selectivity ratio of IC50 for HIV1 11845 harboring integrase 140S/148H double mutant mutant infected in human MT2 cells to IC50 for HIV1 NL4-3 infected in human MT2 cells; type: functional; outline: as §4
# [12] = tested on: Human immunodeficiency virus 1; assay: as §2, with “11808” for “12465”, “L10F/K20T/V32I/L33F/I54V/G73S/I84V/L89V/L90M” for “M46I/I54V/Q58E/T74P/V82L/L90M”; type: functional, organism-based; settings: Human immunodeficiency virus 1, 11808; outline: as §3
# [13] = tested on: Human immunodeficiency virus 1; assay: as §2, with “7400” for “12465”, “nucleoside reverse transcriptase M41L/D67N/M184V/L210W/T215Y” for “protease M46I/I54V/Q58E/T74P/V82L/L90M”; type: functional, organism-based; settings: Human immunodeficiency virus 1, 7400; outline: as §3
# [14] = tested on: Human immunodeficiency virus 1; assay: Selectivity ratio of IC50 for HIV1 11808 harboring protease L10F/K20T/V32I/L33F/I54V/G73S/I84V/L89V/L90M mutant infected in human MT2 cells to IC50 for HIV1 NL4-3 infected in human MT2 cells; type: functional; outline: as §4
# [15] = tested on: Human immunodeficiency virus 1; assay: Selectivity ratio of IC50 for HIV1 12231 harboring non-nucleoside reverse transcriptase 103N/179F/181C mutant infected in human MT2 cells to IC50 for HIV1 NL4-3 infected in human MT2 cells; type: functional; outline: as §4
# [16] = tested on: Human immunodeficiency virus 1; assay: Selectivity ratio of IC50 for HIV1 7400 harboring nucleoside reverse transcriptase M41L/D67N/M184V/L210W/T215Y mutant infected in human MT2 cells to IC50 for HIV1 NL4-3 infected in human MT2 cells; type: functional; outline: as §4
# [17] = tested on: Human immunodeficiency virus 1; assay: Selectivity ratio of IC50 for HIV1 7401 harboring nucleoside reverse transcriptase M41L/E44D/D67N/T69D/M184V/L210W/T215Y mutant infected in human MT2 cells to IC50 for HIV1 NL4-3 infected in human MT2 cells; type: functional; outline: as §4
# [18] = Cytotoxicity against human PBMC cells assessed as reduction in cell viability after 7 days by MTS assay; type: cell-based; settings: read-out: TD50
# Outline: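 Cytotoxicity in peripheral blood mononuclear cells by MTS assay, giving TD50. Only compounds that met the BiCycle IC50 ≤ 5 μM criterion and were positive in the NC inhibition assay were tested.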
# [19] = tested on: Human immunodeficiency virus 1; assay: Selectivity ratio of IC50 for HIV1 12229 harboring non-nucleoside reverse transcriptase L100I/K103N/H221Y mutant infected in human MT2 cells to IC50 for HIV1 NL4-3 infected in human MT2 cells; type: functional; outline: as §4
# [20] = tested on: Human immunodeficiency virus 1; assay: as §2, with “12229” for “12465”, “non-nucleoside reverse transcriptase L100I/K103N/H221Y” for “protease M46I/I54V/Q58E/T74P/V82L/L90M”; type: functional, organism-based; settings: Human immunodeficiency virus 1, 12229; outline: as §3
# [21] = tested on: Human immunodeficiency virus 1; assay: as §2, with “11845” for “12465”, “integrase 140S/148H double” for “protease M46I/I54V/Q58E/T74P/V82L/L90M”; type: functional, organism-based; settings: Human immunodeficiency virus 1, 11845; outline: as §3
# [22] = Selectivity index, ratio of TD50 for cytotoxicity aginst human PBMC cells to IC50 for antiviral activity against wild type HIV1 NL4-3 infected in human TZM-bl cells assessed as reduction in viral replication after 48 hrs by bright Glo-luciferase reporter gene assay based BiCycle assay; type: toxicity, cell-based; settings: read-out: Selectivity Index
# Outline: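 SI calculated as TD50 from the PBMC MTS assay divided by IC50 from the BiCycle antiviral assay (MT-2 infection followed by TZM-bl read-out).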
compound,measurement,setting,value
Nc1nc(-c2ccc(OCc3cccc(C(=O)N4CCN(C(=O)c5ccc(COc6ccccc6-c6csc(N)n6)cc5)CC4)c3)cc2)cs1,IC50,[1],28 µM
same,IC50,[2],> 50 µM
same,inhibition,[3],15%
Nc1nc(CCNC(=O)c2ccc(COc3ccccc3-c3csc(N)n3)cc2)cs1,IC50,[1],36 µM
same,IC50,[2],> 50 µM
same,inhibition,[3],16%
Nc1nc(-c2ccc(C(=O)NCCCNC(=O)c3ccc(COc4ccccc4-c4csc(N)n4)cc3)cc2)cs1,IC50,[1],15 µM
same,IC50,[2],12 µM
same,inhibition,[3],15%
Cc1cc(/C=C/C#N)cc(C)c1Nc1ccnc(Nc2ccc(C#N)cc2)n1,Activity,[4],Active
same,Activity,[5],Active
Nc1nc(CCc2nc(-c3ccc(COc4ccccc4-c4csc(N)n4)cc3)no2)cs1,IC50,[1],6 µM
same,IC50,[2],35 µM
same,inhibition,[3],inactive
Nc1nc(-c2ccc(OCc3cccc(C(=O)NCCNC(=O)c4ccc(COc5ccccc5-c5coc(N)n5)cc4)c3)cc2)co1,IC50,[1],6.2 µM
same,IC50,[2],> 50 µM
same,inhibition,[3],21%
Cc1nnc(C(=O)NC(C)(C)c2nc(C(=O)NCc3ccc(F)cc3)c(O)c(=O)n2C)o1,Activity,[6],Active
Nc1nc(CC(=O)NCCNC(=O)c2ccc(COc3ccccc3-c3csc(N)n3)cc2)cs1,IC50,[1],> 100 µM
same,IC50,[2],> 100 µM
Nc1ccc(NCCNS(=O)(=O)c2ccc(COc3ccccc3-c3csc(N)n3)cc2)nc1,IC50,[1],> 100 µM
same,IC50,[2],> 100 µM
Nc1ccc(NCCNC(=O)c2ccc(COc3ccccc3-c3csc(N)n3)cc2)nc1.O=C(O)C(F)(F)F.O=C(O)C(F)(F)F.O=C(O)C(F)(F)F,IC50,[1],3.8 µM
same,IC50,[7],6 µM
same,IC50,[8],2.7 µM
same,Ratio IC50,[9],1.6
same,IC50,[10],5 µM
same,Ratio IC50,[11],0.6
same,IC50,[12],3 µM
same,IC50,[13],1.5 µM
same,Ratio IC50,[14],0.8
same,Ratio IC50,[15],1.3
same,Ratio IC50,[16],0.4
same,IC50,[2],> 50 µM
same,Ratio IC50,[17],0.7
same,CC50 at 168 h,[18],45 µM
same,Ratio IC50,[19],3.1
same,inhibition,[3],15%
same,IC50,[20],12 µM
same,IC50,[21],2.3 µM
same,selectivity ratio at 48 h,[22],12
Nc1nc(-c2ccc(C(=O)NCCNC(=O)c3ccc(COc4ccccc4-c4csc(N)n4)cc3)cc2)cs1,IC50,[1],5 µM
same,IC50,[2],30 µM
same,inhibition,[3],inactive
Nc1nc(-c2ccc(OCc3cccc(C(=O)NCCNC(=O)c4ccc(COc5cccc6sc(N)nc56)cc4)c3)cc2)cs1,IC50,[1],37 µM
same,IC50,[2],> 50 µM
same,inhibition,[3],17%
Nc1nc(-c2ccc(OCc3cccc(C(=O)NCCCCNC(=O)c4ccc(COc5ccccc5-c5csc(N)n5)cc4)c3)cc2)cs1,IC50,[1],5 µM
same,IC50,[2],16 µM
same,CC50 at 168 h,[18],> 100 µM
same,inhibition,[3],19%
same,selectivity ratio at 48 h,[22],> 20
Nc1nc(-c2ccc(OCc3cccc(C(=O)NCCNC(=O)c4ccc(COc5ccc(F)cc5-c5csc(N)n5)cc4)c3)cc2)cs1.O=C(O)C(F)(F)F.O=C(O)C(F)(F)F,IC50,[1],1.1 µM
same,IC50,[7],2 µM
same,IC50,[8],0.6 µM
same,Ratio IC50,[9],1.8
same,IC50,[10],4 µM
same,Ratio IC50,[11],2.7
same,IC50,[12],0.8 µM
same,IC50,[13],1.1 µM
same,Ratio IC50,[14],0.7
same,Ratio IC50,[15],3.6
same,Ratio IC50,[16],1
same,IC50,[2],> 50 µM
same,Ratio IC50,[17],0.5
same,CC50 at 168 h,[18],> 50 µM
same,Ratio IC50,[19],0.8
same,inhibition,[3],16%
same,IC50,[20],0.9 µM
same,IC50,[21],3 µM
same,selectivity ratio at 48 h,[22],> 45
Nc1nc(-c2ccccc2OCc2ccc(C(=O)NCCCNc3ccc([N+](=O)[O-])cn3)cc2)cs1,IC50,[1],12 µM
same,IC50,[2],28 µM
same,inhibition,[3],21%
Nc1nc(-c2ccc(OCc3cccc(C(=O)NCCNC(=O)c4ccc(COc5ccccc5-c5csc(N)n5)cc4)c3)cc2)cs1.O=C(O)C(F)(F)F.O=C(O)C(F)(F)F,IC50,[1],1.3 µM
same,IC50,[7],1.2 µM
same,IC50,[8],1.2 µM
same,Ratio IC50,[9],0.9
same,IC50,[10],0.8 µM
same,Ratio IC50,[11],0.8
same,IC50,[12],2.1 µM
same,IC50,[13],0.8 µM
same,Ratio IC50,[14],1.3
same,Ratio IC50,[15],0.6
same,Ratio IC50,[16],0.6
same,IC50,[2],5 µM
same,Ratio IC50,[17],0.9
same,CC50 at 168 h,[18],30 µM
same,Ratio IC50,[19],1.7
same,inhibition,[3],24%
same,IC50,[20],2.2 µM
same,IC50,[21],1 µM
same,selectivity ratio at 48 h,[22],23
Nc1nc(-c2ccc(OCc3cccc(C(=O)NCCCNC(=O)c4ccc(COc5ccccc5-c5csc(N)n5)cc4)c3)cc2)cs1,IC50,[1],12 µM
same,IC50,[2],> 50 µM
same,inhibition,[3],16%
Nc1nc(-c2ccccc2OCc2ccc(C(=O)NCCN3CCOCC3)cc2)cs1,IC50,[1],> 100 µM
same,IC50,[2],> 100 µM
